Hits are enriched below; roughly 3.7% of the tested compounds scored in any of these assays.
XBP1 UPR activ = activators of adaptive XBP1 UPR arm, primary screen, cell-based, CHO-XBP1 luciferase reporter, luminescence, uHTS; 0.33% of 330,000 active; activation, % at 20 µM; AID 463104, 2010; IRE1-XBP1 UPR activation; percent of tunicamycin response, DMSO as zero;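 active means versus positive control, 20 µM dose yields 30% or more activation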;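 further: 100% = tunicamycin at 10 µg/mL and 0% = DMSO only wells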
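assay system = CHO-XBP1 luciferase reporter cells | amount = 1000 cells/well | buffer or medium = F12 plus 10% FBS | compound dosing = single point, 20 µM final compound, 1% DMSO | incubation = 16-18 h cell attachment at 37 °C, then 6 h compound exposure | detection = Steady-Glo luminescence read | controls = tunicamycin 10 µg/mL and vehicle-only wells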
Dynein transport = inhibitors of GR-EGFP nuclear translocation, primary screen, dynein cargo transport inhibitor project, imaging, high-content, 3617.4 mouse cells | AID 1381, 2008 | 0.47% of 220,000 active | test concentration mostly 20 µM; stimulated with dexamethasone, 1 µM; active compounds read low | z-score, hits read low;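 active means plate z-score of nuclear minus cytoplasmic receptor signal below a set negative limit, without overly bright fluorescence or cell loss, cut at about -3.5 in these data, passing the limit was not always enough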;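 further: z-score of nuclear minus cytoplasmic ring GR-EGFP intensity difference per well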
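Also added – dexamethasone, 1.0 µM final · Buffer or medium – tet-free, stripped-serum medium · Schedule – induction 48 h, compound 1 h, agonist 30 min · Detection – formaldehyde fixation, Hoechst nuclear stain, 10x automated fluorescence imaging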
MDM2 E3 inh = MDM2-luciferase reporter signal enhancers, primary screen, MDM2 E3 ligase inhibitor project, cell-based, luminescence, 1536-well. E3 ubiquitin-protein ligase Mdm2 (Homo sapiens), Q00987. cell-based MDM2 ubiquitination luciferase reporter, 2 h; 0 = plate control, 100 = twice control, blank-subtracted. signal enhancement, % at 5 µM. 0.11% of 210,000 active;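 active means signal enhancement of 30% or more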;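 further: luminescence tracks abundance of the self-degrading MDM2-luciferase fusion protein; higher signal means inhibition of MDM2 E3 ligase activity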
Target sequence (Q00987 whole entry, looked up, the tested form may be a part): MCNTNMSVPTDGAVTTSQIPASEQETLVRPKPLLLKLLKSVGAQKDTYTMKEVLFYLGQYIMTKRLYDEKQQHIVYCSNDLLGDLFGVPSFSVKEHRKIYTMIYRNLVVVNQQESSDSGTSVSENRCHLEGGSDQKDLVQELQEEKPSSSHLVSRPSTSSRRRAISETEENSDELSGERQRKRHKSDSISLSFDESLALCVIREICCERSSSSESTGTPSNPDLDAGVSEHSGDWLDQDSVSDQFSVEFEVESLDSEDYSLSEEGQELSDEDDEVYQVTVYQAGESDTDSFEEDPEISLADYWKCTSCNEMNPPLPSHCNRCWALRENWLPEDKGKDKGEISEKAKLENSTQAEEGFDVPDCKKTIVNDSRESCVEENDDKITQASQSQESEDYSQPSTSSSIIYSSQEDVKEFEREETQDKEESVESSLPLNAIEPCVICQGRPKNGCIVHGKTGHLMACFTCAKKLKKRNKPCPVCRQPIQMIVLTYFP
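Material: Stable MDM2–luciferase fusion reporter cells | Amount: 2000 cells seeded into each well | Dosing: One concentration, 5 µM, with 0.2% DMSO | Incubation: 4 h cell settling then 2 h compound exposure, 37 °C | Measured by: Luciferase luminescence | Read-out basis: % enhancement relative to plate controls after blank subtraction | Benchmarks: Control and blank well means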
B2AR ag = beta2AR agonists driving receptor internalization, primary screen, cell-based, FAP fluorogen, flow cytometry; 0.43% of 340,000 active; response, % (test concentration not listed); Am2.2-beta2AR cells; Beta-2 adrenergic receptor (Homo sapiens), P07550;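 active means response above a set limit, near 3 SD of response in nonfluorescent compounds, cut at about 42% in these data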
Mdm2-MdmX inh = inhibitors of human Mdm2-MdmX association, primary screen, cell-based, luminescence, split luciferase, SaOS-2, uHTS | Protein Mdm4 (Homo sapiens) + E3 ubiquitin-protein ligase Mdm2 (Homo sapiens), … | inhibition, % at 8 µM | 3% of 330,000 active | SaOS-2 split-luciferase Mdm2/MdmX complementation;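 active means inhibition of at least 50% at 8 µM in the primary screen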
CHOP UPR activ = activators of apoptotic CHOP UPR arm, primary screen, cell-based, CHO-CHOP luciferase reporter, luminescence, uHTS; AID 449763, 2010; activation, % at 10 µM; UPR activation; percent of tunicamycin response over DMSO baseline; 0.34% of 330,000 active;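 active means at 10 µM dose, activation of 40% or more, normalized to positive control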;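 further: 100% = tunicamycin at 10 µg/mL and 0% = DMSO alone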
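Material: CHO-CHOP cells, stable luciferase reporter of PERK-eIF2a-CHOP signalling; quantity: 500 reporter cells seeded per well; buffer or medium: F12 medium containing 10% fetal bovine serum; compound: one dose, 10 µM in 0.5% DMSO; incubation: 6 h compound treatment, 37 °C; measured by: Steady-Glo luciferase luminescence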
CHOP UPR conf = activators of apoptotic CHOP UPR arm, confirmation, cell-based, CHO-CHOP luciferase reporter, single concentration. activation, % at 10 µM. AID 463112, 2010. CHO-CHOP cells, CHOP-luciferase reporter luminescence; percent of tunicamycin response, DMSO as zero. shares compounds with CHOP UPR activ. 64% of 1,000 active; in the data active means activation above about 33%;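 further: 0% = DMSO wells and 100% = tunicamycin 10 µg/mL wells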
UPR XBP1 confirm = IRE1-XBP1 UPR arm activators, confirmation, cell-based, CHO-XBP1 luciferase reporter, luminescence, single concentration; shares compounds with XBP1 UPR activ; activation, % at 20 µM; 63% of 1,000 active; AID 485299, 2010;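 active means reporter signal at least 30% of the positive control's activation in two or more of four replicate wells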;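 further: plate controls were DMSO negative control for no effect and tunicamycin 10 µg/mL positive control for full effect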
Mdm2-MdmX conf = Mdm2-MdmX complex disruptors, retested hits, confirmation, luminescence, single concentration. shares compounds with Mdm2-MdmX inh. Mdm2-MdmX binding, luminescent assay. inhibition, % at 8 µM. 55% of 10,000 active. AID 489028, 2010; in the data active means inhibition above about 40%
FLuc counter = full-length luciferase signal inhibition, confirmation, counter-screen for Mdm2/MdmX interaction inhibitor project, cell-based, single concentration, SaOS-2; AID 504607, 2011; shares compounds with Mdm2-MdmX inh; inhibition, % at 8 µM; 77% of 6,200 active; SaOS-2 full-length luciferase counterscreen, luminescence;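 active means mean inhibition at 8 µM reaching about 37%, which flags the compound as non-specific, limit read from the data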;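 further: p53-null SaOS-2 cells with luciferase driven by a doxycycline-inducible promoter; compound on cells about two nights before reading with doxycycline added after day one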
B2AR ag CP1 = beta2AR agonists via receptor internalization, confirmation, cell-based, FAP fluorogen, flow cytometry, single point, cherry pick 1; shares compounds with B2AR ag; Am2.2-beta2AR cells, FAP surface receptor; active compounds read low; percent response (surface receptor), % at 10 µM; 25% of 1,100 active;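 active means surface receptor percent response at or below 58%, roughly 3 SD from nonfluorescent compounds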
B2AR FAP counter = flagged in Am2.2 fluorescence counterscreen for beta-2AR agonists | shares compounds with B2AR ag | Am2.2 cells, FAP fluorogen flow cytometry; active compounds read low | calls only at 10 µM | 1,100 tested, under 10 active;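 active means percent response below a set limit in fluorescence channel 1 and below 50% in channel 8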
* marks the source's active call; other numbers are inactive results; i = inactive; nt = no result shown.

SMILES	XBP1 UPR activ	Dynein transport	MDM2 E3 inh	B2AR ag	Mdm2-MdmX inh	CHOP UPR activ	UPR XBP1 confirm	others
CNc1nc(SC)nc2ccccc12	-3	3.1	-14	-3	5	1	nt
CCC1CCCCN1CC(=O)Nc1cc(C)nn1-c1nc(C)cc(C)n1 (stereo unspecified)	1	-0.53	-10	-13	38	-1	nt	B2AR ag CP1=123;B2AR FAP counter=i
Cc1ccc(S(=O)(=O)Nc2cccc3cccnc23)c([N+](=O)[O-])c1	-4	nt	nt	13	100*	404*	nt	CHOP UPR conf=743*;Mdm2-MdmX conf=75*;FLuc counter=54*
CCN(CCCNC(=O)COc1cc(=O)n(C)c2ccccc12)c1ccccc1	-2	-0.22	-26	-4	21	1	nt
CC(C)N(Cc1ccccc1)C(=O)CN1c2cccc3cccc(c23)S1(=O)=O	0	nt	nt	-4	24	-2	nt
Cc1nnc(NC(=O)c2nc(S(=O)(=O)Cc3ccccc3)ncc2Cl)s1	-11	nt	nt	6	85*	41*	nt	CHOP UPR conf=11;Mdm2-MdmX conf=16
O=S1(=O)Nc2c(ccc3cccnc23)-c2ccccc21	1	-0.46	-29	35	100*	346*	nt	CHOP UPR conf=425*;Mdm2-MdmX conf=97*;FLuc counter=54*
COc1ccc(S(=O)(=O)Nc2cccc(S(=O)(=O)N3CCCC3)c2)cc1OC	-2	nt	nt	4	14	0	nt
COc1ccccc1N=c1oc2c(OC)cccc2cc1C(=O)NCc1ccco1	69*	-0.75	-19	1	51*	76*	17	CHOP UPR conf=67*;Mdm2-MdmX conf=3
C/C(=N/NC(=O)c1ccc(C(C)(C)C)cc1)c1ccccn1	0	nt	nt	17	93*	556*	nt	CHOP UPR conf=372*;Mdm2-MdmX conf=44*;FLuc counter=55*
CCc1ccc(C(=O)Nc2cc(C)ccc2F)s1	3	0.1	-3	0	-5	4	nt
CCOc1cccc(CN2CCC(Oc3ccc(C(=O)N4CCCC4)cc3)CC2)c1	-6	nt	nt	-6	23	2	nt	B2AR ag CP1=114;B2AR FAP counter=i
Cc1cc(O)c2c(c1)CC1C3CCC4CC(=O)CCC4(C)C3CC(=O)C21C (stereo unspecified)	nt	nt	nt	-2	nt	nt	nt
C[C@@H]1Cc2c(O)c(O)cc(O)c2C(=O)O1	-5	0.7	-74	1	10	-2	nt
Cc1cccc(-c2cc3nc4c(c(N5CCC6(CC5)OCCO6)n3n2)CCCC4)c1	7	-0.35	nt	14	19	5	nt
O=C(COC(=O)c1ccccc1C(=O)c1ccc(Cl)c([N+](=O)[O-])c1)NC1CCCCCC1	-4	-3.2	33*	53*	96*	85*	nt	CHOP UPR conf=36*;Mdm2-MdmX conf=100*;FLuc counter=51*;B2AR ag CP1=9.7*;B2AR FAP counter=i
CC(C)c1nnc(NC(=O)CCS(=O)(=O)c2nc(-c3cccs3)cc(C(F)(F)F)n2)s1	-6	-1.4	-10	97*	95*	74*	nt	CHOP UPR conf=48*;Mdm2-MdmX conf=44*;FLuc counter=63*;B2AR ag CP1=55*;B2AR FAP counter=i
CCCCC1CCC(C(=O)N(CC(C)C)c2c(N)n(CCCC)c(=O)[nH]c2=O)CC1 (stereo unspecified)	39*	nt	nt	-9	46	32	38*
Cc1ccc(OCc2cc(C(=O)NCc3cc(F)ccc3C)no2)cn1	1	nt	nt	-11	-1	3	nt	B2AR ag CP1=75;B2AR FAP counter=i
Cc1ccc(C)c(NC(=S)c2ccccn2)c1	33*	-0.56	-5	-2	10	125*	13	CHOP UPR conf=112*;B2AR ag CP1=114;B2AR FAP counter=i
Cc1ccc(C(=O)c2ccccc2C(=O)OCC(=O)N2CCCC2)cc1	4	nt	nt	1	-32	4	nt	B2AR ag CP1=107;B2AR FAP counter=i
COc1cc(/C=C(/C#N)c2nc3ccccc3[nH]2)ccc1OCC(=O)Nc1ccccc1C	116*	3	-12	3	100*	299*	79*	CHOP UPR conf=38*;Mdm2-MdmX conf=17
Clc1ccc(-n2nnnc2Sc2ncnc3sccc23)cc1	-9	-0.92	nt	54*	90*	89*	nt	CHOP UPR conf=112*;Mdm2-MdmX conf=74*;FLuc counter=43*;B2AR ag CP1=35*;B2AR FAP counter=i
COc1cc(C(=O)Nc2ccc(Cl)c(C(F)(F)F)c2)cc(OC)c1OC	-2	0.54	-6	13	30	3	nt
N#Cc1cc([N+](=O)[O-])c(-n2nnc3ccccc32)c([N+](=O)[O-])c1	-6	-1	10	55*	21	122*	nt	CHOP UPR conf=74*;B2AR ag CP1=103;B2AR FAP counter=i
Cc1ccc(C(=O)C(C(=O)/C=C/c2ccccc2)=C2SCCCS2)cc1	30*	-4.5*	8	17	98*	75*	39*	CHOP UPR conf=96*;Mdm2-MdmX conf=90*;FLuc counter=54*
COc1cc(OC)c2c(-c3cccc(-c4ccoc4)c3)cc(=O)oc2c1	2	nt	nt	-2	49	5	nt
CC(CCc1ccc(O)cc1)NCCc1ccc(O)c(O)c1 (stereo unspecified)	0	nt	nt	2	-1	1	nt	B2AR ag CP1=86;B2AR FAP counter=i

Source: PubChem BioAssay
